From ChEMBL document CHEMBL1255436, “Peptide fragments of a beta-defensin derivative with potent bactericidal activity” (Antimicrob Agents Chemother, 2010)
≈ marks a conversion by molar mass, not a printed value. Calls of active or inactive are those of the source. No cut-off for these calls is given here.

Experiments:
[1] = test system: Acinetobacter baumannii; assay: Antimicrobial activity against Acinetobacter baumannii ATCC 19606 after 3 hrs by bactericidal assay; assay type: functional; details: ATCC 19606 = CIP 70.34 = JCM 6841, 3 h
In short: (§1)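 Mid-log cultures grown in Iso-Sensitest broth, diluted to 1 × 10⁶–5 × 10⁶ CFU/ml in 10 mM potassium phosphate with 1% (vol/vol) Iso-Sensitest broth, pH 7.4. Peptides (monomer made by 10 mM DTT reduction overnight at room temperature, or dimer; oxidation state checked by MS) are incubated with 100 μl cells at 37°C for 3 h. Tenfold dilutions are plated and CFU counted next day. MBC is >99.99% killing, in duplicate on three occasions, taken as the mean. Mann-Whitney U test.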

[2] = test system: Pseudomonas aeruginosa; assay: Antimicrobial activity against Pseudomonas aeruginosa PAO1 after 3 hrs by bactericidal assay; assay type: functional; details: PAO1, 3 h; in short: as §1
[3] = test system: Staphylococcus aureus; assay: Antibacterial activity against methicillin-resistant Staphylococcus aureus J2918 after 3 hrs by bactericidal assay; assay type: functional; details: J2918, 3 h; in short: as §1
[4] = test system: Staphylococcus aureus; assay: Antimicrobial activity against Staphylococcus aureus ATCC 25923 after 3 hrs by bactericidal assay; assay type: functional; details: ATCC 25923, 3 h; in short: as §1
[5] = test system: Burkholderia cenocepacia; assay: Antimicrobial activity against Burkholderia cenocepacia J2315 after 3 hrs by bactericidal assay; assay type: functional; details: J2315, 3 h
[6] = test system: Escherichia coli; assay: Antimicrobial activity against Escherichia coli ATCC 25922 after 3 hrs by bactericidal assay; assay type: functional; details: ATCC 25922, 3 h; in short: as §1
[7] = test system: Enterococcus faecalis; assay: Antimicrobial activity against Enterococcus faecalis ATCC 700802 after 3 hrs by bactericidal assay; assay type: functional; details: ATCC 700802, 3 h; in short: as §1
[8] = test system: Pseudomonas aeruginosa; assay: Antimicrobial activity against Pseudomonas aeruginosa PAO1 after 3 hrs by bactericidal assay in presence of 200 mM NaCl; assay type: functional, organism-based
In short: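 Mid-log P. aeruginosa was grown in Iso-Sensitest broth and diluted in 10 mM potassium phosphate with 1% broth, pH 7.4, with sodium chloride added. Peptide dilutions were incubated with 1 × 10⁵ to 5 × 10⁵ CFU per 100 μl at 37°C for 3 h, then CFU were plated. MBC is >99.99% kill, the mean of duplicates from three independent runs.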

[9] = test system: Pseudomonas aeruginosa; assay: Antimicrobial activity against Pseudomonas aeruginosa PAO1 after 3 hrs by bactericidal assay in presence of 10 mM NaCl; assay type: functional; details: PAO1, 3 h
In short: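 P. aeruginosa PAO1 at mid-log in Iso-Sensitest broth, diluted to 1 × 10⁶–5 × 10⁶ CFU/ml in 10 mM potassium phosphate/1% Iso-Sensitest broth, pH 7.4, with 10 mM NaCl added. Dimeric peptides are incubated with 100 μl cells at 37°C for 3 h, then plated as tenfold dilutions with CFU counted next day. MBC is >99.99% killing, from duplicates on three occasions. Mann-Whitney U test.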

[10] = test system: Staphylococcus aureus; assay: Stability of the compound in Staphylococcus aureus ATCC 25923 after 4 hrs by LC-MS analysis; assay type: ADME, organism-based
In short: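 Peptide is incubated with S. aureus ATCC 25923 for 4 h. Peptide integrity is then assessed by LC-MS as peak area relative to the sample before incubation.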

[11] = test system: Pseudomonas aeruginosa; assay: Antimicrobial activity against Pseudomonas aeruginosa PAO1 assessed as bacterial killing at 16.5 uM after 3 hrs by bactericidal assay; assay type: functional, organism-based
[12] = test system: Pseudomonas aeruginosa; assay: Antimicrobial activity against Pseudomonas aeruginosa PAO1 at 20 uM; assay type: functional, organism-based
[13] = test system: Staphylococcus aureus; assay: Antimicrobial activity against Staphylococcus aureus ATCC 25923 at 20 uM; assay type: functional, organism-based

Molecule	MBC [1] [mg/L]	MBC [2] [mg/L]	MBC [3] [mg/L]	MBC [4] [mg/L]	MBC [5] [mg/L]	MBC [6] [mg/L]	MBC [7] [mg/L]	Activity [8]	MBC [9] [µM]	Stability [10]	Activity [11]	Activity [12]	Activity [13]
CC[C@H](C)[C@H](NC(=O)[C@H](CCCNC(=N)N)NC(=O)[C@H](C)NC(=O)[C@H](Cc1ccccc1)NC(=O)[C@H](Cc1ccccc1)NC(=O)[C@H](CCCCN)NC(=O)[C@H](CCCNC(=N)N)NC(=O)[C@H](CC(C)C)NC(=O)[C@@H](NC(=O)[C@H](CCCCN)NC(=O)[C@@H]1CCCN1C(=O)[C@H](CC(C)C)NC(=O)[C@@H](N)Cc1ccccc1)[C@H](C)O)C(=O)N[C@@H](CCCNC(=N)N)C(=O)NCC(=O)NCC(=O)N[C@@H](CCCNC(=N)N)C(=O)N[C@@H](C)C(=O)N[C@@H](C)C(=O)N[C@H](C(=O)N[C@@H](CC(C)C)C(=O)N[C@@H](CC(N)=O)C(=O)N[C@@H](C)C(=O)O)C(C)C	> 22	> 48	> 40	> 205	> 20	> 20	> 20	–	–	–	–	–	–
CC[C@H](C)[C@@H]1NC(=O)[C@H](CCC(N)=O)NC(=O)[C@H](CCC(=O)O)NC(=O)[C@H](CCC(=O)O)NC(=O)[C@H](CCCCN)NC(=O)CNC(=O)[C@H](CC(C)C)NC(=O)[C@@H]2CSSC[C@@H](C(=O)N[C@@H](CCCNC(=N)N)C(=O)N[C@@H](CCCCN)C(=O)N[C@@H](CCCCN)C(=O)N[C@@H](CCCCN)C(=O)O)NC(=O)[C@@H]3CSSC[C@H](NC(=O)[C@H](Cc4ccccc4)NC(=O)[C@H](Cc4ccccc4)NC(=O)[C@H](CCCCN)NC(=O)[C@H](CCCNC(=N)N)NC(=O)[C@H](CC(C)C)NC(=O)[C@@H](NC(=O)[C@H](CCCCN)NC(=O)[C@@H]4CCCN4C(=O)[C@H](CC(C)C)NC(=O)[C@@H](N)Cc4ccccc4)[C@H](C)O)C(=O)N[C@@H](CCCNC(=N)N)C(=O)N[C@@H]([C@@H](C)CC)C(=O)N[C@@H](CCCNC(=N)N)C(=O)NCC(=O)NCC(=O)N[C@@H](CCCNC(=N)N)C(=O)N[C@@H](CSSC[C@H](NC(=O)[C@H](CCCNC(=N)N)NC(=O)CNC1=O)C(=O)N[C@@H](CO)C(=O)N[C@@H](CC(N)=O)C(=O)N[C@@H](CO)C(=O)NCC(=O)N[C@@H](CCCNC(=N)N)C(=O)N[C@@H](CCCCN)C(=O)N3)C(=O)N[C@@H](C)C(=O)N[C@@H](C(C)C)C(=O)N[C@@H](CC(C)C)C(=O)N[C@@H](CC(N)=O)C(=O)N2	0.3 (≈ 0.0579 µM)	0.3 (≈ 0.0579 µM)	> 48	1 (≈ 0.193 µM)	0.6 (≈ 0.116 µM)	> 205	1.2 (≈ 0.231 µM)	–	–	–	–	–	–
CC(C)C[C@H](NC(=O)[C@@H](NC(=O)[C@H](CCCCN)NC(=O)[C@@H]1CCCN1C(=O)[C@H](CC(C)C)NC(=O)[C@@H](N)Cc1ccccc1)[C@H](C)O)C(=O)N[C@@H](CCCNC(=N)N)C(=O)N[C@@H](CCCCN)C(=O)N[C@@H](Cc1ccccc1)C(=O)N[C@@H](Cc1ccccc1)C(=O)O	0.75 (≈ 0.578 µM)	1.3 (≈ 1 µM)	2.4 (≈ 1.85 µM)	1.2 (≈ 0.925 µM)	> 48	3 (≈ 2.31 µM)	1.2 (≈ 0.925 µM)	Active	–	–	–	–	–
CC[C@H](C)[C@H](NC(=O)[C@H](CCC(N)=O)NC(=O)[C@H](CCC(=O)O)NC(=O)[C@H](CCC(=O)O)NC(=O)[C@H](CCCCN)NC(=O)CNC(=O)[C@H](CC(C)C)NC(=O)[C@H](C)NC(=O)[C@H](CC(N)=O)NC(=O)[C@H](CC(C)C)NC(=O)[C@@H](NC(=O)[C@H](C)NC(=O)[C@H](C)NC(=O)[C@H](CCCNC(=N)N)NC(=O)CNC(=O)CNC(=O)[C@H](CCCNC(=N)N)NC(=O)[C@H](NC(=O)[C@H](CCCNC(=N)N)NC(=O)[C@H](C)NC(=O)[C@H](Cc1ccccc1)NC(=O)[C@H](Cc1ccccc1)NC(=O)[C@H](CCCCN)NC(=O)[C@H](CCCNC(=N)N)NC(=O)[C@@H](N)CC(C)C)[C@@H](C)CC)C(C)C)C(=O)NCC(=O)N[C@@H](CCCNC(=N)N)C(=O)N[C@@H](C)C(=O)N[C@@H](CO)C(=O)N[C@@H](CC(N)=O)C(=O)N[C@@H](CO)C(=O)NCC(=O)N[C@@H](CCCNC(=N)N)C(=O)N[C@@H](CCCCN)C(=O)N[C@@H](CS)C(=O)N[C@@H](C)C(=O)N[C@@H](CCCNC(=N)N)C(=O)N[C@@H](CCCCN)C(=O)N[C@@H](CCCCN)C(=O)N[C@@H](CCCCN)C(=O)O	–	0.7 (≈ 0.158 µM)	2.5 (≈ 0.563 µM)	1.4 (≈ 0.315 µM)	–	2.5 (≈ 0.563 µM)	1.25 (≈ 0.281 µM)	Active	–	–	–	–	–
H-AAVLNA-OH	–	> 83.5	–	> 83.5	–	–	–	–	–	–	–	–	–
H-AAVLNALGKEEQIGRASNSGRKCARKKK-OH	> 10	> 16.5	> 10	> 16.5	–	> 10	> 5	–	–	–	–	–	–
H-FFARIRGGRAAVLNALGKEEQIGRASNSGRKCARKKK-OH	2.9	1.1	2.2	1.5	–	10	1.9	–	10	–	–	–	–
H-GGRAAVLNALGKEEQIGRASNSGRKCARKKK-OH	> 10	> 15.2	> 10	> 15.2	–	> 10	> 5	–	–	Stable	inactive	–	–
H-IRGGRAAVLNALGKEEQIGRAS-OH	2.4	1.2	> 22	> 48	> 205	38.6	4.8	–	–	–	–	–	–
H-LGKEEQIGRASNSGRKCARKKK-OH	> 48	> 33	> 205	1.2	> 22	–	0.6	–	–	–	–	–	–
H-LRKFFARIRGGR-OH	19	–	7.1	12.1	16.5	–	> 22	Active	–	–	–	–	–
H-RGGRAAVLNA-OH	> 205	1.2	1.2	> 22	38.6	9.6	> 48	–	–	–	–	–	–
H-RIRGGRAAVLNA-OH	–	–	–	–	–	–	–	–	–	–	–	inactive	inactive
H-RIRGGRAAVLNALGKEEQIGRASNSGRKCARKKK-OH	2.5	1.7	> 10	5.9	–	> 10	> 5	–	–	–	–	–	–
